Beta cell apopt – blocks beta cell apoptosis; INS-1E cytokine-induced death, ATP luminescence, 48 h; percent of positive-control rescue, neutral wells zero; protection from apoptosis, % (concentration not given with the values); 300,000 compounds, 0.8% hits;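 active means Every replicate reaches about 75%, or at least half do and their mean reaches it too, limit read from the data; inconclusive means At least half of replicates reach the limit but their mean does not; inactive means Under half of replicates reach the limit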;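 further: 0% = cytokine-treated negative control wells and 100% = positive control rescue; higher means more ATP so stronger rescue from cytokine killing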
T cruzi repl – T. cruzi replication inhibition; T. cruzi beta-gal in NIH3T3, luminescence, 90 h; inhibition, % (test concentration not listed); 300,000 compounds, 1.4% hits;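 active means mean inhibition across valid replicates above about 55%, limit read from the data; inconclusive means mean below that limit but half or more replicates reach it; inactive means mean below it, under half of replicates reach it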;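 further: signal also drops with host cell toxicity which is not excluded here; 0% = plate median of DMSO wells and 100% = zero luminescence signal; higher percent means less beta-gal luminescence so fewer parasites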
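System – NIH/3T3 host cells with β-galactosidase reporter T. cruzi · Doses – single 50 nL compound addition per well in DMSO · Reagent – 5000 T. cruzi trypomastigotes/well · Medium – Low-serum DMEM with 2% FBS · Timing – ≥90 h infection period, 3 h prior cell attachment · Evaluation – parasite load inhibition, % · Technique – GalScreen luminescence, 60 min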
CSC inhib – blocks cancer stem cells | cancer stem cell-like cells viability, luminescence | inhibition, % at 7.5 µM | 300,000 compounds, 1.1% hits; in the data active means inhibition above about 75%; inconclusive means no clear call, values can overlap the other calls; tested in HMLE shEcad cells
Calb FLC – affects C. albicans growth with fluconazole | 300,000 compounds, 0.57% hits | C. albicans CaCi-2 (fluconazole-resistant clinical isolate) + fluconazole, Alamar Blue growth, 48 h | growth inhibition, % (no concentration beside the values);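 active means growth inhibition above about 58% in most replicates, limit read from the data, passing the limit was not always enough; inconclusive means exactly half the replicates above a set limit; inactive means most replicates below a set limit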;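 further: all wells also contain fluconazole at 8 µg/ml as a sub-toxic cotreatment; 0% = median of DMSO wells and 100% = median of geldanamycin control wells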
Mdm2 MdmX PPI – disrupts the human Mdm2-MdmX interaction; 330,000 compounds, 3% hits; SaOS-2 split-luciferase Mdm2/MdmX complementation, luminescence; O15151+Q00987; inhibition, % at 8 µM;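 active means inhibition of at least 50% at 8 µM in the primary screen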
Target sequence (O15151 whole entry, looked up): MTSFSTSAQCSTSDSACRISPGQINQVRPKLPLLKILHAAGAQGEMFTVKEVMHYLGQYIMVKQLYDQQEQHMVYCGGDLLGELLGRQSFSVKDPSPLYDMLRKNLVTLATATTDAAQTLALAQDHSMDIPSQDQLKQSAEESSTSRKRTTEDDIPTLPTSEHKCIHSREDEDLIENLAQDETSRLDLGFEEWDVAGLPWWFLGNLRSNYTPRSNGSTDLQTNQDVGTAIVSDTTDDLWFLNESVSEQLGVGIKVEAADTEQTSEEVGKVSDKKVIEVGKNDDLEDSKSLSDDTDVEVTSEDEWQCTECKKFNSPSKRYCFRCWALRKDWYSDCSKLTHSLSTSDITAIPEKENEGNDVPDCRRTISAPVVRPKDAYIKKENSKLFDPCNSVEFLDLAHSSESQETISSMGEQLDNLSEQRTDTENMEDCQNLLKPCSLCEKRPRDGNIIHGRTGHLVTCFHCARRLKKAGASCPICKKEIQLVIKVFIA
Target sequence (Q00987 whole entry, looked up): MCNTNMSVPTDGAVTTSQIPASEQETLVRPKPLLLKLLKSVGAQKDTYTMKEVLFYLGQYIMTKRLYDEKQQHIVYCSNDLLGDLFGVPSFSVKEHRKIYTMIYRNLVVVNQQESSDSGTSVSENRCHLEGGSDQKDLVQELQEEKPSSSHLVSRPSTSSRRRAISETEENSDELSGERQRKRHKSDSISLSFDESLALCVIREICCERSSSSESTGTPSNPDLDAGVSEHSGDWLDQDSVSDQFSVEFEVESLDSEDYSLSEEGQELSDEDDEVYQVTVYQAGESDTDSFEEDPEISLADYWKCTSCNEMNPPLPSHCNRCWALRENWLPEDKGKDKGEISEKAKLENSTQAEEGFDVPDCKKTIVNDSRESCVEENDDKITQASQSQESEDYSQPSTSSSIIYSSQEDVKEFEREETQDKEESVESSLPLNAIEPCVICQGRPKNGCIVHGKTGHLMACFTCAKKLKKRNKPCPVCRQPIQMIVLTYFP
SKKanGAS inh – SKKanGAS growth inhibition. S. pyogenes SKKanGAS, kanamycin growth, BacTiter-Glo, 6 h. inhibition, % at 7.5 µM. 300,000 compounds, 1.3% hits;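 active means mean replicate score, as percent of positive control median, at least 50; inconclusive means mean below 50 but one replicate at or above 50; inactive means mean and every replicate below 50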;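 further: strain carries kanamycin resistance gene driven by streptokinase promoter and grows in 40 µg/ml kanamycin; loss of luminescence reflects streptokinase promoter inhibition or plain growth inhibition; 0% = median of DMSO wells and 100% = positive control at its reference dose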
Numbers without * were called inactive; ? = inconclusive; . = not tested or not shown. Most compounds without a hit are left out; they make up all but 5.7% or so of the library.

SMILES	Beta cell apopt	T cruzi repl	CSC inhib	Calb FLC	Mdm2 MdmX PPI	SKKanGAS inh
CCn1c(=N)n(CC(=O)c2cccc([N+](=O)[O-])c2)c2ccccc21	0	1	-7	46	-17	-17
O=C1NC[C@@H](Cc2cccc3ccccc23)N(CCCCC2CCCCC2)C1=O	0	-5	88*	28	19	82*
CCOC(=O)C1=C(C)Nc2sc(C(=O)c3ccc(C)cc3)c(N)c2C1c1ccc(C(=O)OC)cc1 (configuration not stated)	-1	11	17	-7	39	20
N#Cc1c(NC(=O)c2ccccc2Cl)n(Cc2ccccc2)c2nc3ccccc3nc12	106*	.	112*	.	.	.
COc1cc(SC#N)ccc1N=Cc1c(C)[nH]n(-c2ccc(Cl)cc2)c1=O	70	21	-1	-5	23	-1
CC(C)Cc1csc(NC(=O)c2ccc(Cl)cc2)c1C(=O)O	-4	-9	24	10	-18	74*
Cc1cc(N2C(=O)C(O)=C(C(=O)c3cc4ccccc4o3)C2c2ccc(Cl)cc2)no1 (configuration not stated)	-1	-5	-16	2	30	-7
CCOC(=O)c1ccc(-c2c(-c3ccccc3OC)oc3ccccc23)cc1F	1	.	21	.	29	.
CCOC(=O)C1CCN(C(=S)Nc2ccc(CC)cc2)CC1	-8	-9	-7	-3	-15	7
c1ccc2c(Nc3ccc(N4CCOCC4)cc3)nc(N3CCOCC3)nc2c1	10	23	-7	11	14	-4
CCOc1ccc(CCNc2nc3ccccc3n3cnnc23)cc1OCC	1	-6	.	24	17	-9
O=C(NNC(=O)c1cccnc1SCc1cccc([N+](=O)[O-])c1)c1ccc(F)cc1	?	-8	-11	13	14	-4
Cc1cc(N2CCN(c3nc4ccccc4s3)CC2)n2ncnc2n1	87*	-45	1	-2	-11	1
Cc1cc(=O)[nH]c(N/N=C/c2c[nH]c3ccccc23)n1	0	-20	-16	-4	34	-9
COc1ccccc1N(C(=O)c1ccncc1)c1nc(-c2ccc([N+](=O)[O-])cc2)cs1	15	62*	10	30	21	1
O=S(=O)(c1ccc(N2CCN(CCO)CC2)nc1)N1CCOCC1	0	0	-2	2	3	-13
O=C1C2C(c3ccccc3)CC=CC2[C@H](c2cccc([N+](=O)[O-])c2)N1Cc1ccccc1 (some centres not stated)	6	56*	6	1	38	18
CCOC(=O)c1sc(Nc2nc3ccc(OC)cc3s2)cc1C	-6	25	-3	-26	-28	50*
COCCN(C(=O)Nc1ccccc1OC)c1nc2ccccc2s1	5	38	1	2	11	2
COc1ccc(-c2nc(CCl)cs2)cc1	-6	6	3	?	-17	1
O=S(=O)(c1ccc(NC(=S)N/N=C/c2ccc(N3CCOCC3)cc2)cc1)N1CCOCC1	10	17	-1	1	-4	1
Cc1nc(N/C(N)=N/S(=O)(=O)c2ccc([N+](=O)[O-])cc2)nc2ccccc12	-2	56*	3	6	2	5
O=C(c1cc2ccccc2cc1O)N1CCN(c2ccccc2O)CC1	-2	-12	-14	77*	6	?
Cc1ccc(C)c(SCC(=O)Nc2cccnc2Cl)c1	0	-7	.	123*	-7	14
COc1ccc(CCNC(=O)C(C)SCc2ccccc2)cc1 (configuration not stated)	4	7	-4	16	0	-2
SMILES	Beta cell apopt	T cruzi repl	CSC inhib	Calb FLC	Mdm2 MdmX PPI	SKKanGAS inh
O=C(Nc1ccc([N+](=O)[O-])cc1)Nc1ccc(N2CCOCC2)c2nonc12	3	71*	-4	-5	50	9
Cc1cccc(NC(=O)c2ccc([N+](=O)[O-])s2)c1C	105*	66*	49	31	23	14
Cc1cccc(C(=O)NCCCNC(=O)c2cccc(C)c2)c1	6	-5	-1	6	.	1
Cn1nnnc1SCCNCc1cccc2ccccc12	1	70*	-8	4	16	-12
CCCCn1c(N)c(N(CC)C(=O)c2cc(S(=O)(=O)N3CCCCCC3)ccc2OC)c(=O)[nH]c1=O	3	-1	-1	6	-8	2
O=C(Nc1nc(-c2nc3ccccc3s2)cs1)C1COc2ccccc2O1 (configuration not stated)	4	-2	16	2	-124	76*
COc1ccc(NC(=O)c2ccc([N+](=O)[O-])s2)c([N+](=O)[O-])c1	3	64*	16	13	34	-1
CCN(CC)S(=O)(=O)c1ccc(C(=O)N(c2ccccc2)C2C=CS(=O)(=O)C2)cc1 (configuration not stated)	1	14	-10	-3	3	3
COc1ccc(/C=C2\Sc3ccc(C(=O)N4CCOCC4)cc3N(C)C2=O)cc1	-5	-5	-1	4	18	60*
O=C(O)c1cnc(-c2ccccc2)nc1Sc1ccc(Cl)cc1	1	-9	17	99*	-1	9
COc1cc(OC)cc(C(=O)NNC(=O)C(=O)Nc2cc(OC)c(Cl)cc2OC)c1	18	-14	2	1	15	54*
CCOC(=O)c1cc(C#N)c(N2CCN(c3ccc(OC)cc3)CC2)[nH]c1=O	1	-13	-3	92*	5	9
O=C(CSc1ccc(Cl)cc1)Nc1ccccc1Oc1ccccc1	-8	-1	3	3	-18	-2
COc1cccc(CC2(CO)CCCN(Cc3ccc(CO)o3)C2)c1 (configuration not stated)	2	-18	7	-10	-23	0
NC(=O)c1ccc(C(=O)N/N=C(/Cc2ccccc2)c2ccccc2)cc1	-7	-9	-8	-18	31	7
COc1ccc(C(CNc2ccc(S(=O)(=O)N3CCCC3)cc2[N+](=O)[O-])N2CCCC2)cc1 (configuration not stated)	.	59*	.	1	27	2
COc1ccc(Cn2c(-c3ccc(Br)cc3)c[n+]3ccccc23)cc1	58	70*	17	28	-23	-3
Cc1onc(-c2ccccc2)c1C(=O)NC(=S)NNC(=O)c1ccccc1O	85*	-14	9	23	30	87*
COc1ccc(OC)c(S(=O)(=O)NCCS(=O)(=O)N2CCN(c3ccccc3)CC2)c1	4	2	-14	-6	9	0
CCOC(=O)c1c(NC(=O)CSc2nnc3c(n2)[nH]c2ccccc23)sc2c1CCN(C)C2	-1	77*	-1	-4	38	-10
CCOc1ccc(S(=O)(=O)Nc2ccc(C(=O)NCc3ccncc3)cc2)cc1	-6	.	-2	.	-19	.
Cc1ccc(C(=O)Nc2ncc(Cc3ccccc3)s2)o1	.	4	97*	-1	-104	23
COCCNC(=O)c1ccc(Cl)c(S(=O)(=O)Nc2cccc(C)c2C)c1	-2	5	11	25	11	-1
COc1ccccc1NC(=O)Nc1nc(CC(=O)Nc2cc(F)ccc2F)cs1	-4	1	.	1	0	82*

High-throughput results (PubChem BioAssay)
